An excerpt weighted towards active compounds, which were near 2.3% of everything screened.
CHT inh: inhibitors of human choline transporter CHT. High affinity choline transporter 1 (Homo sapiens), Q9GZV3. CHT-expressing cells, membrane potential dye, choline response; active compounds read low. B-score at 10 µM. 310,000 compounds, 0.86% hits;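 active means B-score over 3 SD under the library average, and starting fluorescence ratio not unusually high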;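 further: choline stimulus applied at its EC90 after an EC20 pre-addition; B-score computed on integrated fluorescence ratio after choline addition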
NR2E3 ag-1: inhibitors of NR2E3-RetCOR corepressor binding, primary screen, NR2E3 agonist project, biochemical, TR-FRET, GST-NR2E3, biotin-RetCOR; 320,000 compounds, 0.12% hits; 1536-well; Photoreceptor-specific nuclear receptor (Homo sapiens), Q9Y5X4; inhibition of corepressor binding, % at 4.78 µM; AID 2300, 2010;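 active means percent inhibition above the cutoff of mean plus 3 SD of all tested compounds, set per screening campaign, cut at about 20% in these data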
Target sequence (Q9Y5X4 whole entry, looked up): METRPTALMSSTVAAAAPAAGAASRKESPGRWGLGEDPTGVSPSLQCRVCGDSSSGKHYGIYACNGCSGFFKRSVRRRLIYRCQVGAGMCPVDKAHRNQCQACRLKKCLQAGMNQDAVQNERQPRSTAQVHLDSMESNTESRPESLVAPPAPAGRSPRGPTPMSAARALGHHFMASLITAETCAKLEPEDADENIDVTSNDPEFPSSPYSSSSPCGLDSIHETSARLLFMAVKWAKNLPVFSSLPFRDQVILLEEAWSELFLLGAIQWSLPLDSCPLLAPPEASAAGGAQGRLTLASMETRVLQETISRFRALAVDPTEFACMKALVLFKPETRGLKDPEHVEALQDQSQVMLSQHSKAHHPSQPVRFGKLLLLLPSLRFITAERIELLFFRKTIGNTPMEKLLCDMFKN
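Assay system: NR2E3–RetCOR corepressor complex. Quantity: 1.35 nM GST-NR2E3. Buffer or medium: pH 7.5 Tris-based buffer. Reagent: biotinylated RetCOR corepressor at 7 nM final. Schedule: 5 h at 4 °C. Detection: TR-FRET, emission read at 617 and 671 nm. Replicates: one well per compound, singlicate testing.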
COUP-TFII inh: NR2F2 transcriptional activity inhibitors, primary screen, cell-based, luciferase reporter, HEK293T, luminescence. COUP transcription factor 2 (Homo sapiens), P24468. HEK293T NGFI-A luciferase reporter. inhibition, % at 8.6 µM. 370,000 compounds, 0.7% hits. AID 686940, 2013;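 active means inhibition above a per-plate cutoff, mean inhibition of test wells between control levels plus 3 SD, cut at about 38% in these data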;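 further: cells cotransfected with COUP-TFII expression vector driving the NGFI-A reporter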
CHT allo act: CHT positive allosteric modulators, primary screen, cell-based, membrane potential dye, choline EC20 | AID 488977, 2010 | B-score at 10 µM | CHT-expressing cells; active compounds read high; LV-AA mutant CHT in HEK293 cells | High affinity choline transporter 1 (Homo sapiens), Q9GZV3 | 310,000 compounds, 0.49% hits;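 active means initial fluorescence not abnormally high and integrated response B-score, plate-corrected, over 3 SD above library mean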
NR2E3 ag-2: NR2E3 agonists in two-hybrid cells, primary screen, cell-based, luminescence, CHO-S, Gal4-NCOR/VP16-NR2E3; Photoreceptor-specific nuclear receptor (Homo sapiens), Q9Y5X4; luciferase; inhibition of corepressor binding, % at 3.98 µM; 360,000 compounds, 0.35% hits;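 active means inhibition above the mean of all tested compounds plus 3 SD, cut at about 70% in these data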;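 further: higher means lower luciferase signal from less NR2E3 corepressor binding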
GalR3 antag: GalR3 antagonists in HEK293 cells, primary screen, cell-based, fluorescence readout. Galanin receptor type 3 (Homo sapiens), O60755. HEK293 GalR3-CNG cAMP membrane potential fluorescence; galR3 body fused to GalR1 C-terminus. inhibition, % at 3 µM. 360,000 compounds, 0.44% hits;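 active means inhibition above the screen-wide average plus 3 SD, cut at about 13% in these data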;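 further: forskolin and galanin both at EC90 stimulate the cells; cAMP rise reported by CNG channel membrane potential dye signal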
Target sequence (O60755 1-299 limits assumed): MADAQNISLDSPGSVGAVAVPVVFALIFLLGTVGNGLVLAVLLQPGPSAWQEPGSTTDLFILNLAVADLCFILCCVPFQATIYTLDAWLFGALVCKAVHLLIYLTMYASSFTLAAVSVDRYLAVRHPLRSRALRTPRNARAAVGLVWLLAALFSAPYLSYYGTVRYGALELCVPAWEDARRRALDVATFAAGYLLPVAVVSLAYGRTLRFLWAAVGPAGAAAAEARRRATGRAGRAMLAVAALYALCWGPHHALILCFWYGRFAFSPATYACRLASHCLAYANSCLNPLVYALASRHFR
Large screens that a line does not name were inactive.

CC(C)(C)C1C/C(=C/c2ccccn2)C(=O)/C(=C/c2ccccn2)C1 (stereo not given)	NR2E3 ag-2 96 (no result: COUP-TFII inh, GalR3 antag)
N#Cc1c(NC(=O)CCN2C(=O)c3ccccc3C2=O)oc(-c2ccccc2)c1-c1ccccc1	CHT inh -5.9
O=C(c1ccc(F)c(F)c1)N1CCC(Oc2cccnc2)CC1	none (no result: CHT inh, NR2E3 ag-1, CHT allo act, NR2E3 ag-2, GalR3 antag)
COc1cc2c(cc1OC)-c1cc(N3CCc4ccccc43)nc(=O)n1CC2	none
COC(=O)[C@@H]1N=C(c2ccc(OC)cc2)O[C@]12C(=O)N(Cc1cn(-c3ccccc3)nn1)c1cccc(Cl)c12	none (no result: CHT inh, NR2E3 ag-1, CHT allo act, NR2E3 ag-2, GalR3 antag)
Nc1nccc(-c2ccc(-n3cnc4ccccc43)cc2)n1	COUP-TFII inh 42
CC(C)N1CCC2(CC1)N=C(c1ccc3c(c1)OCO3)CC(c1cc(Cl)ccc1O)N2 (stereo not given)	CHT inh -6.9
CC(=O)CC[C@@H]1CC[C@]2(CCCN(S(=O)(=O)C3CCCCC3)C2)O1	none (no result: CHT inh, NR2E3 ag-1, CHT allo act, NR2E3 ag-2, GalR3 antag)
CC(=O)c1c(C)[nH]c(C(=O)Nc2ccccc2C)c1C	none (no result: CHT inh, NR2E3 ag-1, CHT allo act, NR2E3 ag-2, GalR3 antag)
O=C(CC1C(=O)NC2CCCCC2N1C(=O)c1ccc(F)cc1)Nc1ccccc1 (stereo not given)	none
O=C(/C=C/c1ccc(F)cc1)Nc1ccc(S(=O)(=O)Nc2ncccn2)cc1	none
COc1cc(/C=N/n2cnnc2)ccc1OCC(=O)N1CCOCC1	CHT allo act 9.6
CCc1ccc(/C=C2/SC(=S)N(CCCC(=O)Nc3ccccc3C(=O)O)C2=O)cc1	CHT inh -7.5
O=C(O)C1=CC(=C(c2ccc(O)c(C(=O)O)c2)c2ccc(O)c(C(=O)O)c2)C=CC1=O	NR2E3 ag-1 30 (no result: COUP-TFII inh, NR2E3 ag-2, GalR3 antag)
CC(C)c1ccc(-c2csc3ncnc(N4CCN(C)CC4)c23)cc1	CHT inh -11
CCCCNC(=O)c1c(N)n(/N=C/c2ccccn2)c2nc3ccccc3nc12	none (no result: COUP-TFII inh, NR2E3 ag-2, GalR3 antag)
Cc1ccc(NS(=O)(=O)c2ccc(C(=O)N3CC(C)CC(C)C3)cc2)cc1 (stereo not given)	CHT allo act 10
CCOc1ccccc1NC(=O)CSc1nc2ccccc2nc1N1CCOCC1	none (no result: GalR3 antag)
C[C@H](CCC(=O)O)[C@H]1CC[C@H]2[C@@H]3CC[C@@H]4C[C@H](O)CC[C@]4(C)[C@H]3C[C@H](O)[C@]12C	CHT inh -6.5
O=C(Nc1ccccc1)n1ccc2ccc(-c3ccc4cc[nH]c4c3)cc21	none (no result: CHT inh, NR2E3 ag-1, CHT allo act, NR2E3 ag-2, GalR3 antag)
O=S(=O)(c1ccc(N=C2NN=C(c3cc(F)ccc3F)CS2)cc1)N1CCOCC1	COUP-TFII inh 41 (no result: CHT inh, NR2E3 ag-1, CHT allo act)
CCCN(CC(=O)Nc1cc(Cl)cc(Cl)c1)CC(=O)Nc1ccc(F)c(F)c1F	none
Oc1ccc(Oc2ccccc2F)c2cccnc12	none (no result: CHT inh, NR2E3 ag-1, CHT allo act, NR2E3 ag-2, GalR3 antag)
COc1ccc(C(=O)NNC(=S)NC(=O)c2ccc(OC)cc2)cc1	none
O=C1CNC(=S)N1CCc1ccccc1Cl	CHT inh -5.1
CC(=O)c1cc(-c2ccccc2)n(CC(=O)NCc2ccccc2)c1C	none (no result: CHT inh, NR2E3 ag-1, CHT allo act, NR2E3 ag-2, GalR3 antag)
COc1ccc(/C=C\c2cc(OC)c(OC)cc2CC[N+](C)(C)C)cc1OC	CHT allo act 10
COC(=O)c1nn(-c2ccc(-c3ccccc3)cc2)cc1O	NR2E3 ag-2 78
O=C1CCC[C@H]2C[C@H](NCc3cccnc3)CC[C@]23CCCN13	none (no result: CHT inh, NR2E3 ag-1, CHT allo act, NR2E3 ag-2, GalR3 antag)
CC(C)CN1C(=O)C[C@@]2(C(=O)N(C)c3ccc(NS(=O)(=O)C4CC4)cc32)C1c1ccccc1 (stereo not given in full)	none (no result: CHT inh, NR2E3 ag-1, CHT allo act, NR2E3 ag-2, GalR3 antag)
O=C(NCc1cccs1)c1nc2c(nnn2Cc2ccccc2Cl)c(=O)[nH]1	COUP-TFII inh 65
O=C(N/N=C/c1ccccc1OC(F)F)c1cc(-c2ccncc2)nc2ccccc12	CHT inh -6
Cc1cc(/C=C\c2ccc3cc(N(C)C)ccc3[n+]2C)c(C)n1-c1ccccc1	NR2E3 ag-2 100 (no result: COUP-TFII inh, GalR3 antag)
CCCn1nc2cc(C(=O)NC3CCCc4ccccc43)ccc2c1OCC (stereo not given)	none
Cc1nc2ccccc2n1CC(O)COc1ccc(Br)cc1 (stereo not given)	none
Cc1nc(N2CCN(C(=O)COc3ccccc3)CC2)c2c(C)c(C)sc2n1	CHT inh -7.5
Brc1cnc(N2CCCCC2)nc1N1CCOCC1	none
CCc1ccc(/C=C2/SC(=S)N(CCC(=O)Nc3cccc(C(=O)O)c3)C2=O)cc1	CHT inh -5.9
OC(c1ccccc1)(c1ccccc1)C1CCN(CCCNc2ccccc2F)CC1	none (no result: CHT inh, NR2E3 ag-1, CHT allo act, NR2E3 ag-2, GalR3 antag)
O=C(N/N=C/c1cccnc1)c1ccc([N+](=O)[O-])cc1	CHT allo act 6.8
COc1ccc(C2/C=C\CN(C(=O)Nc3ccc(C(F)(F)F)cc3)CC(=O)N2Cc2ccc(F)cc2)cc1 (stereo not given)	NR2E3 ag-2 82 (no result: COUP-TFII inh, GalR3 antag)
CCOC(=O)Cn1cc(CN2CCS(=O)(=O)N(Cc3ccc(F)cc3)C(C(=O)OC)C2)nn1 (stereo not given)	none (no result: CHT inh, NR2E3 ag-1, CHT allo act, NR2E3 ag-2, GalR3 antag)
O=C(OCn1ncc(Br)c(Br)c1=O)c1ccc(F)cc1	CHT inh -6.5 (no result: COUP-TFII inh, GalR3 antag)
CC(C)CN1CN2Cc3ccccc3C2CS1(=O)=O (stereo not given)	none (no result: CHT inh, NR2E3 ag-1, CHT allo act, NR2E3 ag-2, GalR3 antag)
Cc1nn(CCC(=O)NNC(=O)Nc2ccc(Cl)cc2)c(C)c1[N+](=O)[O-]	none (no result: CHT inh, NR2E3 ag-1, CHT allo act, NR2E3 ag-2, GalR3 antag)
Cc1cccc(N(C)S(=O)(=O)c2ccc(-c3cnc(C4CC4)o3)cc2)c1	CHT allo act 7.3
CCN(CCNC(=O)[C@H]1C=C(OC)C(=O)C[C@H](c2ccccc2)[C@H]1C)C(C)=O	none (no result: CHT inh, NR2E3 ag-1, CHT allo act, NR2E3 ag-2, GalR3 antag)
COc1cccc(C2CC(=O)Nc3cc(OC)c(OC)cc32)c1 (stereo not given)	none (no result: NR2E3 ag-1)
CN(C(=O)CCn1nnc(-c2cccs2)n1)C1CCCCC1	none (no result: CHT inh, NR2E3 ag-1, CHT allo act, NR2E3 ag-2, GalR3 antag)
COc1ccccc1-n1cnc2cc(NCc3ccco3)ccc21	CHT allo act 13
COCCCN1C(=O)[C@H](CC(=O)NCc2ccccc2)[C@]2(C(=O)OC)CCCCC=C12	none (no result: CHT inh, NR2E3 ag-1, CHT allo act, NR2E3 ag-2, GalR3 antag)
CCCC(c1nnnn1Cc1cccs1)N1CCN(C2CCCC2)CC1 (stereo not given)	CHT allo act 6.3
N#CC1=C(N)SC(N)=C(C#N)C1c1cccc(O)c1	GalR3 antag 60
O=C(CSc1nnc(SCc2cccc3ccccc23)s1)c1ccc(F)cc1	none (no result: CHT inh, NR2E3 ag-1, CHT allo act, NR2E3 ag-2, GalR3 antag)
N#Cc1c(NC(=O)CN2C(=O)c3ccccc3C2=O)oc(-c2ccccc2)c1-c1ccccc1	none
